What all share (format): functional, cell-based
Holding throughout (conditions): Homo sapiens

The test system of one assay is M19-MEL. The experiment in a line: Cytotoxicity against M19 Tumor cell line in SRB Cell viability test. In short, it runs like this: (§1)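 Human tumor cell lines exposed to (pro)drug for 5 days; growth measured by microculture sulforhodamine B assay. ID50 = concentration giving 50% growth inhibition versus untreated control cultures, reported in ng/mL. Experiments run in quadruplicate and results averaged.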

The subject of a further assay is IGROV-1. The experiment in a line: Cytotoxicity against IGROV Tumor cell line in SRB Cell viability test. In short, it runs like this: as §1
The test system of another assay is A498. The experiment in a line: Cytotoxicity against A498 Tumor cell line in SRB Cell viability test. In short, it runs like this: as §1
The subject of the next assay is WiDr. The experiment in a line: Cytotoxicity against WIDR Tumor cell line in SRB Cell viability test. In short, it runs like this: as §1
The next assay deals with NCI-H226. Description: Cytotoxicity against H226 Tumor cell line in SRB Cell viability test. The method, boiled down:
as §1

Another assay has as its system EVSA-T. Description: Cytotoxicity against EVSA-T Tumor cell line in SRB Cell viability test. The method, boiled down:
as §1

The test system of another assay is MCF7. The experiment in a line: Cytotoxicity against MCF-7 Tumor cell line in SRB Cell viability test. In short, it runs like this: as §1

The text below walks through data of ChEMBL document CHEMBL1132947, “Synthesis and biological evaluation of 2'-carbamate-linked and 2'-carbonate-linked prodrugs of paclitaxel: selective activation by the tumor-associated protease plasmin” (J Med Chem, 2000).

Values after ≈ are worked out from the molar mass of the structure shown.

Usually IC50 stands for the concentration at which inhibition is half-maximal. A higher IC50 goes with a need for much substance. In the case of `CC(=O)O[C@H]1C(=O)[C@@]2(C)[C@H]([C@H](OC(=O)c3ccccc3)[C@]3(O)CC(OC(=O)[C@H](OC(=O)N(C)CCN(C)C(=O)[C@H](CCCCN)NC(=O)[C@H](Cc4ccccc4)NC(=O)[C@@H](C)N)C(NC(=O)c4ccccc4)c4ccccc4)C(C)=C1C3(C)C)[C@]1(OC(C)=O)CO[C@@H]1C[C@@H]2O.Cl.Cl` (stereo not given in full), the half-maximal inhibitory concentration (IC50) worked out at 0.017 µg/mL in the assay with M19-MEL; 0.011 µg/mL in the assay on IGROV-1; 0.038 µg/mL in the assay with A498; 0.01 µg/mL in the assay with WiDr; 0.021 µg/mL with NCI-H226; 0.0072 µg/mL in the assay on EVSA-T. This compound also showed an IC50 with MCF7 of 0.0066 µg/mL.
Regarding `CC(=O)O[C@H]1C(=O)[C@@]2(C)[C@H]([C@H](OC(=O)c3ccccc3)[C@]3(O)CC(OC(=O)[C@H](OC(=O)N(C)CCN(C)C(=O)[C@H](CCCCN)NC(=O)[C@H](CC(C)C)NC(=O)[C@H](N)C(C)C)C(NC(=O)c4ccccc4)c4ccccc4)C(C)=C1C3(C)C)[C@]1(OC(C)=O)CO[C@@H]1C[C@@H]2O.Cl.Cl` (stereo not given in full), the half-inhibitory concentration (IC50) with M19-MEL worked out at 0.024 µg/mL; in the assay with IGROV-1, 0.026 µg/mL; with A498, 0.045 µg/mL; with WiDr it was 0.011 µg/mL; in the assay on NCI-H226 it was 0.025 µg/mL; in the assay on EVSA-T it was 0.0052 µg/mL. Besides, in the assay on MCF7, the IC50 was found to be 0.0069 µg/mL.
In the case of `CC(=O)O[C@H]1C(=O)[C@@]2(C)[C@H]([C@H](OC(=O)c3ccccc3)[C@]3(O)CC(OC(=O)[C@H](OC(=O)OCc4ccc(NC(=O)[C@H](CCCCN)NC(=O)[C@H](CC(C)C)NC(=O)[C@H](N)C(C)C)cc4)C(NC(=O)c4ccccc4)c4ccccc4)C(C)=C1C3(C)C)[C@]1(OC(C)=O)CO[C@@H]1C[C@@H]2O.Cl.Cl` (stereo not given in full), the IC50 in the assay on M19-MEL was 0.02 µg/mL; in the assay with IGROV-1 it was 0.027 µg/mL; in the assay on A498, > 0.06 µg/mL; in the assay on WiDr, 0.011 µg/mL; with NCI-H226, 0.016 µg/mL; in the assay with EVSA-T it was 0.0093 µg/mL. In the assay with MCF7, this compound had a 50% inhibitory concentration (IC50) of 0.0092 µg/mL.
With `CC(=O)O[C@H]1C(=O)[C@@]2(C)[C@H]([C@H](OC(=O)c3ccccc3)[C@]3(O)C[C@H](OC(=O)[C@H](O)[C@@H](NC(=O)c4ccccc4)c4ccccc4)C(C)=C1C3(C)C)[C@]1(OC(C)=O)CO[C@@H]1C[C@@H]2O` [PACLITAXEL], the IC50 was < 0.003 µg/mL with M19-MEL; 0.01 µg/mL (≈ 11.7 nM) with IGROV-1; < 0.003 µg/mL with A498; < 0.003 µg/mL in the assay with WiDr; < 0.003 µg/mL with NCI-H226; < 0.003 µg/mL in the assay on EVSA-T. For the same compound, in the assay on MCF7, the IC50 was < 0.003 µg/mL.
In the case of `CC(=O)O[C@H]1C(=O)[C@@]2(C)[C@H]([C@H](OC(=O)c3ccccc3)[C@]3(O)CC(OC(=O)[C@H](OC(=O)NCCNC(=O)[C@H](CCCCN)NC(=O)[C@H](Cc4ccccc4)NC(=O)[C@@H](C)N)C(NC(=O)c4ccccc4)c4ccccc4)C(C)=C1C3(C)C)[C@]1(OC(C)=O)CO[C@@H]1C[C@@H]2O.Cl.Cl` (stereo not given in full), the half-maximal inhibitory concentration (IC50) in the assay on M19-MEL turned out to be 0.045 µg/mL; in the assay on IGROV-1, 0.019 µg/mL; in the assay with A498, 0.04 µg/mL; with WiDr it was 0.013 µg/mL; with NCI-H226 it was 0.041 µg/mL; in the assay with EVSA-T it was 0.011 µg/mL. The IC50 in the assay on MCF7 stood at 0.016 µg/mL.
